The source made the active and inactive calls. The rule behind the calls is not given here.
How the values were obtained:
Type in all cases: cell-based
[1] = test system: COS-1; experiment: Agonist activity at recombinant full length human PPARalpha/gamma/RXRalpha expressed in African green monkey COS-1 cells assessed as induction of PLIN1 driven luciferase reporter activity at 25 uM incubated for 18 hrs by dual luciferase reporter gene assay; conditions: filed as agonist
Procedure, shortened: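 COS-1 cells were kept in DMEM/10% FBS at 37 °C, 5% CO2, and seeded at 7×10^4 per well. After 24 h they were lipofected with full-length PPAR and RXR expression plasmids, a PLIN1- or CPT1A-driven luciferase reporter and pRL-CMV Renilla control. Compound in DMSO (final 0.1%) was added 5 h later. After 18 h, cells were lysed for Dual-Luciferase readout. Three biological replicates were run in quadruplicate.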

[2] = target: T1, Peroxisome proliferator-activated receptor alpha (Homo sapiens) (UniProt Q07869); experiment: Agonist activity at human PPARalpha in human HuH-7 cells assessed as increase in ACSL3 gene expression at 50 uM incubated for 24 hrs by SYBR-green based qPCR analysis; conditions: filed as agonist
T1 sequence (whole entry): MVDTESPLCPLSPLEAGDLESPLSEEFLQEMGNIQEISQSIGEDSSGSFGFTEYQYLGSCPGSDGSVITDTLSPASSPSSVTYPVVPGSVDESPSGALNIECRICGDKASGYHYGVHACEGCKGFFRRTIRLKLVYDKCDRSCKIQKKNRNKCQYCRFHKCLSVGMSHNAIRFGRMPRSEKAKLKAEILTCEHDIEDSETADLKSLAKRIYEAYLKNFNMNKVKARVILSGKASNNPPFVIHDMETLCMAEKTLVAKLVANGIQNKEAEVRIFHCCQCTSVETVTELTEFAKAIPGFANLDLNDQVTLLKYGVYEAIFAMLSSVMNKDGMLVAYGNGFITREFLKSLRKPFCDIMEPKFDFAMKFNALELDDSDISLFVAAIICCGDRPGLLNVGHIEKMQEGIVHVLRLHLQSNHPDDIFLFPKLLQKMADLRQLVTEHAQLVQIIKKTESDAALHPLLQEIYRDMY
Procedure, shortened: (§1)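 Cells were seeded at 2×10^5 per well and treated 24 h later with compound in DMSO (final 0.1%). The next day, cells were washed and scraped into RLT buffer. RNA was isolated, and target gene mRNA was quantified by SYBR-green qPCR with specific primers.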

[3] = target: T1, Peroxisome proliferator-activated receptor alpha (Homo sapiens); experiment: Agonist activity at human PPARalpha in 8 day differentiated human SGBS cells assessed as increase in FABP4 gene expression at 25 uM incubated for 24 hrs by SYBR-green based qPCR analysis
Procedure, shortened: (§2)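 SGBS preadipocytes were seeded at passage P6-P8 and grown to confluence. They were differentiated for 4 days in Quickdiff (3FC plus dexamethasone, IBMX and rosiglitazone), then kept in 3FC with medium renewed every fourth day. On day 8, cells were stimulated for 24 h in 3FC with compound:BSA or rosiglitazone. SYBR-green qPCR used gene-specific primers. Data are mean ± SEM of three biological replicates in duplicate.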

[4] = target: T1, Peroxisome proliferator-activated receptor alpha (Homo sapiens); experiment: Agonist activity at human PPARalpha in 8 day differentiated human SGBS cells assessed as increase in ADIPOQ gene expression at 25 uM incubated for 24 hrs by SYBR-green based qPCR analysis; procedure, shortened: as §2
[5] = target: T2, Peroxisome proliferator-activated receptor gamma (Homo sapiens) (UniProt P37231); experiment: Agonist activity at human PPARgamma in 8 day differentiated human SGBS cells assessed as decrease in CXCL5 gene expression at 25 uM incubated for 24 hrs by SYBR-green based qPCR analysis; conditions: filed as agonist
T2 sequence (whole entry): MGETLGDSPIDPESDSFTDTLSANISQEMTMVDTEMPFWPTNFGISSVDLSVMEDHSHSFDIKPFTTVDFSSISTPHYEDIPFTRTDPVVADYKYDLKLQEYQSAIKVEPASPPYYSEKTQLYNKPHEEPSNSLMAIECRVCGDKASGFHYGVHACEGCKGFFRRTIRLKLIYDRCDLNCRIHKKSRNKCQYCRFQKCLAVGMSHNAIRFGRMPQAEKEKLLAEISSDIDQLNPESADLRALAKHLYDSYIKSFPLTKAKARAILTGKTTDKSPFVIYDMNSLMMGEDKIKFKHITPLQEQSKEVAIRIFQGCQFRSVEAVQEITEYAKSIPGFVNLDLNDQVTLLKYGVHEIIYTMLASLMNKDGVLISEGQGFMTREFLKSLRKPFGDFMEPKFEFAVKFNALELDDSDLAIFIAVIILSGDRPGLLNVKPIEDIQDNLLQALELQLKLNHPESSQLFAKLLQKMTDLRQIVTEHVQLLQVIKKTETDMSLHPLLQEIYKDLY

[6] = target: T1, Peroxisome proliferator-activated receptor alpha (Homo sapiens); experiment: Agonist activity at human PPARalpha in human HuH-7 cells assessed as increase in PLIN1 gene expression at 50 uM incubated for 24 hrs by SYBR-green based qPCR analysis; conditions: filed as agonist; procedure, shortened: as §1
[7] = target: T1, Peroxisome proliferator-activated receptor alpha (Homo sapiens); experiment: Agonist activity at human PPARalpha in 8 day differentiated human SGBS cells assessed as increase in ANGPTL4 gene expression at 25 uM incubated for 24 hrs by SYBR-green based qPCR analysis; conditions: filed as agonist; procedure, shortened: as §2

| SMILES | Activity [1] | Activity [2] | Activity [3] | Activity [4] | Activity [5] | Activity [6] | Activity [7] |
| --- | --- | --- | --- | --- | --- | --- | --- |
| CCCCCCCC(=O)/C=C/CCCCCC(=O)O | Active | Active | inactive | inactive | Active |  |  |
| CCCCC/C=C/C(=O)CCCCCCCC(=O)O |  |  | inactive | inactive | Active | Active | Active |
